# ChEMBL document CHEMBL3526106, “Cytochrome P450 regulation by α-tocopherol in Pxr-null and PXR-humanized mice” (Drug Metab Dispos, 2013)
# Key:
# Design in all cases: dose 500 mg/kg
# Mus musculus [1] = assay: Induction of Cyp3a11 gene expression in male PXR null mouse liver at 500 mg/kg for 7 to 14 days dosed through vitamin E-deficient base diet by qPCR method; format: ADME, organism-based; settings: in vivo, po
# Outline: (§1)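 Male mice on vitamin E deficient diet, switched at eight weeks to the same diet with 500 mg/kg DL-α-tocopheryl acetate (controls kept deficient); killed at nine or 10 weeks, livers flash frozen. Hepatic mRNA by SYBR Green qPCR with 25 ng cDNA and 150 nM primers, triplicate reactions; comparative threshold cycle method against β-actin, fold change versus deficient diet; mean ± SEM, two-tailed t-test.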
# Mus musculus [2] = assay: Reduction in Cyp4a10 gene expression in PXR-humanized mouse liver at 500 mg/kg for 7 to 14 days dosed through vitamin E-deficient base diet by qPCR method; format: ADME, organism-based; settings: in vivo, po
# Outline: (§2)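 Male mice (wild-type, Pxr-null, hPXR; NCI-bred) on vitamin E-deficient diet from 3 weeks of age; at 8 weeks half switched to same base diet supplemented with 500 mg/kg DL-α-tocopheryl acetate, rest kept deficient. Livers harvested at 9 and 10 weeks. qPCR: 25 ng cDNA, 150 nM each primer, SYBR Green, triplicate; comparative Ct vs β-actin; fold change enriched vs deficient diet; mean ± SEM, two-tailed unpaired t-test.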
# Mus musculus [3] = assay: Effect on Ugt2b34 gene expression in male PXR null mouse liver at 500 mg/kg for 7 to 14 days dosed through vitamin E-deficient base diet by qPCR method; format: ADME, organism-based; settings: in vivo, po; outline: as §1
# Mus musculus [4] = assay: Effect on Ugt1a10 gene expression in male PXR null mouse liver at 500 mg/kg for 7 to 14 days dosed through vitamin E-deficient base diet by qPCR method; format: ADME, organism-based; settings: in vivo, po; outline: as §1
# Mus musculus [5] = assay: Induction of Cyp4f15 gene expression in male PXR-humanized mouse liver at 500 mg/kg for 7 to 14 days dosed through vitamin E-deficient base diet by qPCR method; format: ADME, organism-based; settings: in vivo, po; outline: as §2
# Mus musculus [6] = assay: Effect on Ugt1a1 gene expression in male PXR-humanized mouse liver at 500 mg/kg for 7 to 14 days dosed through vitamin E-deficient base diet by qPCR method; format: ADME, organism-based; settings: in vivo, po; outline: as §1
# Mus musculus [7] = assay: Effect on Ugt1a6a gene expression in male PXR-humanized mouse liver at 500 mg/kg for 7 to 14 days dosed through vitamin E-deficient base diet by qPCR method; format: ADME, organism-based; settings: in vivo, po; outline: as §1
# Mus musculus [8] = assay: Effect on Ugt2b5 gene expression in wild type mouse liver at 500 mg/kg for 7 to 14 days dosed through vitamin E-deficient base diet by qPCR method; format: ADME, organism-based; settings: in vivo, po; outline: as §1
# Mus musculus [9] = assay: Drug metabolism in male PXR-humanized mouse assessed as urinary alpha-carboxyethylhydroxychroman glycine level at 500 mg/kg for 7 to 14 days dosed through vitamin E-deficient base diet by UPLC-ESI-QTOFMS method based metabolomics analysis; format: ADME, organism-based, Urine; settings: in vivo, po
# Mus musculus [10] = assay: Drug metabolism in male PXR-humanized mouse assessed as urinary alpha-carboxyethylhydroxychroman glucuronide level at 500 mg/kg for 7 to 14 days dosed through vitamin E-deficient base diet by UPLC-ESI-QTOFMS method based metabolomics analysis; format: ADME, organism-based, Urine; settings: in vivo, po
# Outline: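 Male mice from three weeks of age on vitamin E deficient diet; at eight weeks, 24 h predose urine in metabolic cages, then half switched to the same diet supplemented with 500 mg/kg DL-α-tocopheryl acetate. 24 h urine collected at nine and 10 weeks. Urinary metabolites quantitated by UPLC-MRM on triple-quadrupole MS against authentic standards and calibration curves, normalized to urinary creatinine (µmol/mmol creatinine); mean ± SEM, two-tailed unpaired t-test.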
# Mus musculus [11] = assay: Induction of Cyp3a11 gene expression in male PXR-humanized mouse liver at 500 mg/kg for 7 to 14 days dosed through vitamin E-deficient base diet by qPCR method; format: ADME, organism-based; settings: in vivo, po; outline: as §2
# Mus musculus [12] = assay: Induction of Cyp4f14 gene expression in male PXR null mouse liver at 500 mg/kg for 7 to 14 days dosed through vitamin E-deficient base diet by qPCR method; format: ADME, organism-based; settings: in vivo, po; outline: as §2
# Mus musculus [13] = assay: Induction of Cyp4f18 gene expression in wild type mouse liver at 500 mg/kg for 7 to 14 days dosed through vitamin E-deficient base diet by qPCR method; format: ADME, organism-based; settings: in vivo, po; outline: as §2
# Mus musculus [14] = assay: Induction of Cyp4f16 gene expression in wild type mouse liver at 500 mg/kg for 7 to 14 days dosed through vitamin E-deficient base diet by qPCR method; format: ADME, organism-based; settings: in vivo, po; outline: as §2
# Mus musculus [15] = assay: Effect on Ugt1a7c gene expression in male PXR null mouse liver at 500 mg/kg for 7 to 14 days dosed through vitamin E-deficient base diet by qPCR method; format: ADME, organism-based; settings: in vivo, po; outline: as §1
# Mus musculus [16] = assay: Induction of Cyp4f13 gene expression in male PXR-humanized mouse liver at 500 mg/kg for 7 to 14 days dosed through vitamin E-deficient base diet by qPCR method; format: ADME, organism-based; settings: in vivo, po; outline: as §2
# Mus musculus [17] = assay: Effect on Ugt1a7c gene expression in wild type mouse liver at 500 mg/kg for 7 to 14 days dosed through vitamin E-deficient base diet by qPCR method; format: ADME, organism-based; settings: in vivo, po; outline: as §1
# Mus musculus [18] = assay: Effect on Ugt2b34 gene expression in wild type mouse liver at 500 mg/kg for 7 to 14 days dosed through vitamin E-deficient base diet by qPCR method; format: ADME, organism-based; settings: in vivo, po; outline: as §1
# Mus musculus [19] = assay: Effect on Ugt1a1 gene expression in male PXR null mouse liver at 500 mg/kg for 7 to 14 days dosed through vitamin E-deficient base diet by qPCR method; format: ADME, organism-based; settings: in vivo, po; outline: as §1
# Mus musculus [20] = assay: Induction of Cyp2c39 gene expression in male PXR-humanized mouse liver at 500 mg/kg for 7 to 14 days dosed through vitamin E-deficient base diet by qPCR method; format: ADME, organism-based; settings: in vivo, po; outline: as §1
# Mus musculus [21] = assay: Induction of Cyp4f13 gene expression in male PXR null mouse liver at 500 mg/kg for 7 to 14 days dosed through vitamin E-deficient base diet by qPCR method; format: ADME, organism-based; settings: in vivo, po; outline: as §2
# Cyp2b10 = assay: Induction of Cyp2b10 gene expression in wild type mouse liver at 500 mg/kg for 7 to 14 days dosed through vitamin E-deficient base diet by qPCR method; format: ADME, organism-based; settings: po, read-out: FC; outline: as §1
# Mus musculus [22] = assay: Effect on Ugt1a10 gene expression in male PXR-humanized mouse liver at 500 mg/kg for 7 to 14 days dosed through vitamin E-deficient base diet by qPCR method; format: ADME, organism-based; settings: in vivo, po; outline: as §1
# Mus musculus [23] = assay: Induction of Cyp4f18 gene expression in male PXR-humanized mouse liver at 500 mg/kg for 7 to 14 days dosed through vitamin E-deficient base diet by qPCR method; format: ADME, organism-based; settings: in vivo, po; outline: as §2
# Mus musculus [24] = assay: Effect on Ugt1a6b gene expression in male PXR null mouse liver at 500 mg/kg for 7 to 14 days dosed through vitamin E-deficient base diet by qPCR method; format: ADME, organism-based; settings: in vivo, po; outline: as §1
# Mus musculus [25] = assay: Induction of Cyp2c39 gene expression in wild type mouse liver at 500 mg/kg for 7 to 14 days dosed through vitamin E-deficient base diet by qPCR method; format: ADME, organism-based; settings: in vivo, po; outline: as §1
# Mus musculus [26] = assay: Induction of Cyp4f16 gene expression in male PXR-humanized mouse liver at 500 mg/kg for 7 to 14 days dosed through vitamin E-deficient base diet by qPCR method; format: ADME, organism-based; settings: in vivo, po; outline: as §2
# Mus musculus [27] = assay: Drug metabolism in male PXR null mouse assessed as urinary alpha-carboxymethylbutylhydroxychroman glucuronide level at 500 mg/kg for 7 to 14 days dosed through vitamin E-deficient base diet by UPLC-ESI-QTOFMS method based metabolomics analysis; format: ADME, organism-based, Urine; settings: in vivo, po
# Mus musculus [28] = assay: Drug metabolism in male wild type mouse assessed as urinary alpha-carboxymethylbutylhydroxychroman glucuronide level at 500 mg/kg for 7 to 14 days dosed through vitamin E-deficient base diet by UPLC-ESI-QTOFMS method based metabolomics analysis; format: ADME, organism-based, Urine; settings: in vivo, po
smiles,measurement,setting,value
CC(=O)Oc1c(C)c(C)c2c(c1C)CCC(C)(CCCC(C)CCCC(C)CCCC(C)C)O2 (racemic) [alpha-TOCHOPHERYL ACETATE],Activity,Mus musculus [1],Not Active
same,fold change (FC),Mus musculus [2],2.4
same,Activity,Mus musculus [3],Not Active
same,Activity,Mus musculus [4],Not Active
same,Activity,Mus musculus [5],Not Active
same,Activity,Mus musculus [6],Not Active
same,Activity,Mus musculus [7],Not Active
same,Activity,Mus musculus [8],Not Active
same,Drug metabolism,Mus musculus [9],metabolite_detected
same,Drug metabolism,Mus musculus [10],metabolite_detected
same,Activity,Mus musculus [11],Not Active
same,Activity,Mus musculus [12],Not Active
same,Activity,Mus musculus [13],Not Active
same,Activity,Mus musculus [14],Not Active
same,Activity,Mus musculus [15],Not Active
same,Activity,Mus musculus [16],Not Active
same,Activity,Mus musculus [17],Not Active
same,Activity,Mus musculus [18],Not Active
same,Activity,Mus musculus [19],Not Active
same,Activity,Mus musculus [20],Not Active
same,Activity,Mus musculus [21],Not Active
same,fold induction,Cyp2b10,7.3
same,Activity,Mus musculus [22],Not Active
same,Activity,Mus musculus [23],Not Active
same,Activity,Mus musculus [24],Not Active
same,Activity,Mus musculus [25],Not Active
same,Activity,Mus musculus [26],Not Active
same,Drug metabolism,Mus musculus [27],metabolite_detected
same,Drug metabolism,Mus musculus [28],metabolite_detected
